Measurements published in publication PMC10339703 (Clinical and Translational Science, 2023).
Values after ≈ are worked out from the molar mass of the structure shown. “Also recorded” adds a separate entry of the source.

Key:
[1] = system: CYP2C19, CYP2D6, CYP3A4, UGT2B4, and UGT2B7; assay: Inhibition of CYP and UGT enzymes; assay type: in vitro ADME; conditions: at therapeutic concentration ranges; data on file
[2] = In vitro Caco-2 permeability; assay type: in vitro ADME; conditions: human
healthy subjects = assay: Safety and tolerability; assay type: in vivo, human; conditions: for subjects with ADRs, percentage: SAD
How it was run: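 Randomized, double-blind, placebo-controlled (6:2, n = 8/cohort) single oral doses in healthy adults after ≥10 h fast, with sentinel pair observed 24 h first. TEAEs were graded by nature, incidence, severity, seriousness and outcome, coded in MedDRA 23.0. ADR: any AE whose causality to test compound could not be ruled out. Labs, vital signs, examinations and 12-lead ECGs were also monitored.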

Solubility in water = assay type: physicochemical
monkeys = assay: Multiple-dose toxicity study up to 28 days in monkeys; assay type: in vivo
[3] = SAD study, all subjects who received bersiporocin

## O[C@H]1CCCN[C@@H]1CCCn1cnc2c(Cl)c(Cl)ccc21 [Bersiporocin]
[1]
  inhibition of CYP and UGT enzymes: did not inhibit
[2]
  Papp: 7.67 ± 1.06 ×10⁻⁶ cm/s
Healthy subjects; SAD single 100 mg capsule
  ADRs, number of events: 3
  Abdominal discomfort (ADR), subjects n (%): 0
  Abdominal distension (ADR), subjects n (%): 0
  Abdominal pain (ADR), subjects n (%): 0
  Abdominal pain upper (ADR), subjects n (%): 0
  Constipation (ADR), subjects n (%): 0
  Decreased appetite (ADR), subjects n (%): 0
  Diarrhea (ADR), subjects n (%): 0
  Dysgeusia (ADR), subjects n (%): 0
  Epigastric discomfort (ADR), subjects n (%): 0
  Gastroesophageal reflux disease (ADR), number of events: 1
  Gastroesophageal reflux disease (ADR), subjects n (%): 1 (16.7)
  Headache (ADR), subjects n (%): 0
  Hypersensitivity (ADR), subjects n (%): 0
  Hypotension (ADR), subjects n (%): 0
  Malaise (ADR), subjects n (%): 0
  Nausea (ADR), number of events: 1
  Nausea (ADR), subjects n (%): 1 (16.7)
  Neutropenia (ADR), number of events: 1
  Neutropenia (ADR), subjects n (%): 1 (16.7)
  Oropharyngeal pain (ADR), subjects n (%): 0
  Photosensitivity reaction (ADR), subjects n (%): 0
  Subjects with ADRs, n (%): 3 (50.0)
  Tachycardia (ADR), subjects n (%): 0
  Vertigo (ADR), subjects n (%): 0
  Vomiting (ADR), subjects n (%): 0
Healthy subjects; SAD single 100 mg solution
  ADRs, number of events: 12
  Abdominal discomfort (ADR), subjects n (%): 0
  Abdominal distension (ADR), subjects n (%): 0
  Abdominal pain (ADR), subjects n (%): 0
  Abdominal pain upper (ADR), subjects n (%): 0
  Constipation (ADR), subjects n (%): 0
  Decreased appetite (ADR), subjects n (%): 0
  Diarrhea (ADR), subjects n (%): 0
  Dysgeusia (ADR), number of events: 1
  Dysgeusia (ADR), subjects n (%): 1 (16.7)
  Epigastric discomfort (ADR), subjects n (%): 0
  Gastroesophageal reflux disease (ADR), subjects n (%): 0
  Headache (ADR), number of events: 2
  Headache (ADR), subjects n (%): 2 (33.3)
  Hypersensitivity (ADR), subjects n (%): 0
  Hypotension (ADR), subjects n (%): 0
  Malaise (ADR), subjects n (%): 0
  Nausea (ADR), number of events: 5
  Nausea (ADR), subjects n (%): 5 (83.3)
  Neutropenia (ADR), subjects n (%): 0
  Oropharyngeal pain (ADR), subjects n (%): 0
  Photosensitivity reaction (ADR), subjects n (%): 0
  Subjects with ADRs, n (%): 5 (83.3)
  Tachycardia (ADR), subjects n (%): 0
  Vertigo (ADR), subjects n (%): 0
  Vomiting (ADR), number of events: 4
  Vomiting (ADR), subjects n (%): 4 (66.7)
Healthy subjects; SAD single 300 mg capsule
  ADRs, number of events: 15
  Abdominal discomfort (ADR), subjects n (%): 0
  Abdominal distension (ADR), number of events: 1
  Abdominal distension (ADR), subjects n (%): 1 (16.7)
  Abdominal pain (ADR), number of events: 2
  Abdominal pain (ADR), subjects n (%): 2 (33.3)
  Abdominal pain upper (ADR), subjects n (%): 0
  Constipation (ADR), subjects n (%): 0
  Decreased appetite (ADR), number of events: 1
  Decreased appetite (ADR), subjects n (%): 1 (16.7)
  Diarrhea (ADR), number of events: 2
  Diarrhea (ADR), subjects n (%): 2 (33.3)
  Dysgeusia (ADR), subjects n (%): 0
  Epigastric discomfort (ADR), subjects n (%): 0
  Gastroesophageal reflux disease (ADR), subjects n (%): 0
  Headache (ADR), number of events: 1
  Headache (ADR), subjects n (%): 1 (16.7)
  Hypersensitivity (ADR), subjects n (%): 0
  Hypotension (ADR), subjects n (%): 0
  Malaise (ADR), number of events: 1
  Malaise (ADR), subjects n (%): 1 (16.7)
  Nausea (ADR), number of events: 4
  Nausea (ADR), subjects n (%): 3 (50.0)
  Neutropenia (ADR), subjects n (%): 0
  Oropharyngeal pain (ADR), subjects n (%): 0
  Photosensitivity reaction (ADR), subjects n (%): 0
  Subjects with ADRs, n (%): 4 (66.7)
  Tachycardia (ADR), subjects n (%): 0
  Vertigo (ADR), subjects n (%): 0
  Vomiting (ADR), number of events: 3
  Vomiting (ADR), subjects n (%): 3 (50.0)
Healthy subjects; SAD single 500 mg tablet
  ADRs, number of events: 23
  Abdominal discomfort (ADR), subjects n (%): 0
  Abdominal distension (ADR), subjects n (%): 0
  Abdominal pain (ADR), number of events: 1
  Abdominal pain (ADR), subjects n (%): 1 (16.7)
  Abdominal pain upper (ADR), number of events: 1
  Abdominal pain upper (ADR), subjects n (%): 1 (16.7)
  Constipation (ADR), number of events: 1
  Constipation (ADR), subjects n (%): 1 (16.7)
  Decreased appetite (ADR), number of events: 1
  Decreased appetite (ADR), subjects n (%): 1 (16.7)
  Diarrhea (ADR), number of events: 4
  Diarrhea (ADR), subjects n (%): 4 (66.7)
  Dysgeusia (ADR), subjects n (%): 0
  Epigastric discomfort (ADR), number of events: 1
  Epigastric discomfort (ADR), subjects n (%): 1 (16.7)
  Gastroesophageal reflux disease (ADR), subjects n (%): 0
  Headache (ADR), number of events: 2
  Headache (ADR), subjects n (%): 2 (33.3)
  Hypersensitivity (ADR), number of events: 1
  Hypersensitivity (ADR), subjects n (%): 1 (16.7)
  Hypotension (ADR), number of events: 1
  Hypotension (ADR), subjects n (%): 1 (16.7)
  Malaise (ADR), subjects n (%): 0
  Nausea (ADR), number of events: 5
  Nausea (ADR), subjects n (%): 5 (83.3)
  Neutropenia (ADR), subjects n (%): 0
  Oropharyngeal pain (ADR), number of events: 1
  Oropharyngeal pain (ADR), subjects n (%): 1 (16.7)
  Photosensitivity reaction (ADR), subjects n (%): 0
  Subjects with ADRs, n (%): 6 (100)
  Tachycardia (ADR), number of events: 1
  Tachycardia (ADR), subjects n (%): 1 (16.7)
  Vertigo (ADR), number of events: 1
  Vertigo (ADR), subjects n (%): 1 (16.7)
  Vomiting (ADR), number of events: 2
  Vomiting (ADR), subjects n (%): 2 (33.3)
Healthy subjects; SAD single 600 mg capsule
  ADRs, number of events: 15
  Abdominal discomfort (ADR), number of events: 1
  Abdominal discomfort (ADR), subjects n (%): 1 (16.7)
  Abdominal distension (ADR), subjects n (%): 0
  Abdominal pain (ADR), subjects n (%): 0
  Abdominal pain upper (ADR), subjects n (%): 0
  Constipation (ADR), subjects n (%): 0
  Decreased appetite (ADR), subjects n (%): 0
  Diarrhea (ADR), number of events: 2
  Diarrhea (ADR), subjects n (%): 2 (33.3)
  Dysgeusia (ADR), subjects n (%): 0
  Epigastric discomfort (ADR), subjects n (%): 0
  Gastroesophageal reflux disease (ADR), subjects n (%): 0
  Headache (ADR), number of events: 1
  Headache (ADR), subjects n (%): 1 (16.7)
  Hypersensitivity (ADR), subjects n (%): 0
  Hypotension (ADR), subjects n (%): 0
  Malaise (ADR), subjects n (%): 0
  Nausea (ADR), number of events: 6
  Nausea (ADR), subjects n (%): 5 (83.3)
  Neutropenia (ADR), subjects n (%): 0
  Oropharyngeal pain (ADR), subjects n (%): 0
  Photosensitivity reaction (ADR), number of events: 1
  Photosensitivity reaction (ADR), subjects n (%): 1 (16.7)
  Subjects with ADRs, n (%): 5 (83.3)
  Tachycardia (ADR), subjects n (%): 0
  Vertigo (ADR), subjects n (%): 0
  Vomiting (ADR), number of events: 4
  Vomiting (ADR), subjects n (%): 4 (66.7)
Healthy subjects; SAD starting dose group (100 mg, 150 mL solution)
  subjects with nausea and vomiting, percentage: 83.3%
Healthy subjects; [3]
  ADRs, number of events: 68
  TEAEs, number of events: 90
  subjects with TEAEs, number: 23
  subjects with TEAEs, percentage: 77%
Healthy subjects; capsule group (after formulation change)
  subjects with ADRs, percentage: 50%
Healthy subjects; solution group
  subjects with ADRs, percentage: 83%
Healthy subjects; across the study (SAD and MAD)
  severe, life‐threatening, or fatal ADRs: no severe, life‐threatening, or fatal ADRs
  severity of most ADRs: mild in severity
Healthy subjects; single oral dose up to 600 mg and multiple oral doses up to 200 mg twice daily for 14 days
  severe or serious adverse events: No severe or serious adverse events were observed; also recorded: No severe or serious AEs were observed
Solubility in water
  solubility: 19.6 mg/mL (≈ 59.6 mM)
monkeys; calculated from NOAEL in monkeys, safety factor = 10
  maximum recommended starting dose for a 60 kg adult: 154.8 mg
monkeys; monkeys, concluded not to be an adverse event, transient
  clinical observation in toxicity study: vomiting was observed
